# Results taken from ChEMBL document CHEMBL1781959, “Synthesis and in vitro antitumor activity of substituted quinazoline and quinoxaline derivatives: search for anticancer agent” (Eur J Med Chem, 2011).
# Key:
# UACC-62 = assay: Growth inhibition of human UACC62 cells after 48 hrs by SRB assay; type: functional; details: UACC-62, 48 h
# Procedure, shortened: (§1)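 NCI-60 panel cells grown in RPMI 1640 with 5% FBS and 2 mM L-glutamine, then seeded at 5000–40,000 cells/well by doubling time and preincubated for 24 h. Compound in DMSO was tested either at 10^-5 M alone or at 0.01–100 μM in five doses, for 48 h at 37 °C. Cells were fixed with cold TCA (10% final), stained with SRB, and read at 515 nm. GI50 was taken from % growth relative to time-zero and control wells.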
# HCT-116 = assay: Growth inhibition of human HCT116 cells after 48 hrs by SRB assay; type: functional; details: HCT-116, 48 h
# Procedure, shortened: (§2)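 NCI 60-panel five-dose assay at 0.01, 0.1, 1, 10 and 100 μM. Cells in RPMI 1640 with 5% FBS and 2 mM L-glutamine, preincubated 24 h, with time-zero plates TCA-fixed. Drug exposure 48 h at 37 °C. Read by SRB staining at 515 nm. GI50 is the concentration where [(Ti−Tz)/(C−Tz)]×100 = 50, taken from log concentration versus % growth curves.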
# CCRF-CEM [1] = assay: Growth inhibition of human CCRF-CEM cells after 48 hrs by SRB assay; type: functional; procedure, shortened: as §2
# HCC 2998 = assay: Cytotoxicity against human HCC2998 cells after 48 hrs by SRB assay; type: cell-based; details: hcc 2998, 48 h
# Procedure, shortened: (§3)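 NCI-60 five-dose screen in RPMI 1640 with 5% FBS and 2 mM L-glutamine; 5000–40,000 cells/well, 24 h pre-incubation. DMSO stocks diluted to 0.01, 0.1, 1, 10 and 100 μM final; 48 h at 37 °C, 5% CO2. Fixed with TCA (10% final adherent, 16% suspension), stained with 0.4% SRB, A515. GI50, TGI and LC50 taken from time-zero, control and test absorbances.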
# SK-MEL-2 = assay: Growth inhibition of human SK-MEL-2 cells after 48 hrs by SRB assay; type: functional; details: SK-MEL-2, 48 h; procedure, shortened: as §1
# CCRF-CEM [2] = assay: Cytotoxicity against human CCRF-CEM cells after 48 hrs by SRB assay; type: cell-based; procedure, shortened: as §3
# MDA-MB-231 [3] = assay: Growth inhibition of human MDA-MB-231 cells after 48 hrs by SRB assay; type: functional; details: MDA-MB-231, 48 h; procedure, shortened: as §2
# RXF 393 = assay: Growth inhibition of human RXF393 cells after 48 hrs by SRB assay; type: functional; details: RXF 393, 48 h; procedure, shortened: as §2
# DU-145 = assay: Growth inhibition of human DU145 cells after 48 hrs by SRB assay; type: functional; details: DU-145, 48 h; procedure, shortened: as §2
# 786-0 = assay: Cytotoxicity against human 786-0 cells after 48 hrs by SRB assay; type: cell-based; details: 786-0, 48 h; procedure, shortened: as §3
# HT-29 [4] = assay: Cytotoxicity against human HT-29 cells after 48 hrs by SRB assay; type: cell-based; details: ht-29, 48 h; procedure, shortened: as §3
# NCI/ADR-RES [5] = assay: Cytotoxicity against human NCI/ADR-RES cells after 48 hrs by SRB assay; type: cell-based; procedure, shortened: as §3
# OVCAR-4 = assay: Cytotoxicity against human OVCAR4 cells after 48 hrs by SRB assay; type: cell-based; details: ovcar-4, 48 h; procedure, shortened: as §3
# A549 [6] = assay: Growth inhibition of human A549 cells after 48 hrs by SRB assay; type: functional; details: A549, 48 h; procedure, shortened: as §2
# MDA-MB-231 [7] = assay: Cytotoxicity against human MDA-MB-231 cells after 48 hrs by SRB assay; type: cell-based; details: mda-mb-231, 48 h; procedure, shortened: as §3
# PC-3 = assay: Growth inhibition of human PC3 cells after 48 hrs by SRB assay; type: functional; details: PC-3, 48 h; procedure, shortened: as §2
# SF-268 = assay: Cytotoxicity against human SF268 cells after 48 hrs by SRB assay; type: cell-based; details: sf-268, 48 h; procedure, shortened: as §3
# OVCAR-8 = assay: Growth inhibition of human OVCAR8 cells after 48 hrs by SRB assay; type: functional; details: OVCAR-8, 48 h; procedure, shortened: as §2
# SK-MEL-28 [8] = assay: Growth inhibition of human SK-MEL-28 cells after 48 hrs by SRB assay; type: functional; details: SK-MEL-28, 48 h; procedure, shortened: as §1
# NCI-H460 = assay: Cytotoxicity against human NCI-H460 cells after 48 hrs by SRB assay; type: cell-based; details: nci-h460, 48 h; procedure, shortened: as §3
# LOX IMVI = assay: Cytotoxicity against human LOXIMVI cells after 48 hrs by SRB assay; type: cell-based; procedure, shortened: as §3
# SF-539 = assay: Cytotoxicity against human SF539 cells after 48 hrs by SRB assay; type: cell-based; details: sf-539, 48 h; procedure, shortened: as §3
# SK-MEL-28 [9] = assay: Cytotoxicity against human SK-MEL-28 cells after 48 hrs by SRB assay; type: cell-based; details: sk-mel-28, 48 h; procedure, shortened: as §3
# OVCAR-5 = assay: Growth inhibition of human OVCAR5 cells after 48 hrs by SRB assay; type: functional; details: OVCAR-5, 48 h; procedure, shortened: as §2
# MDA-MB-468 = assay: Cytotoxicity against human MDA-MB-468 cells after 48 hrs by SRB assay; type: cell-based; details: mda-mb-468, 48 h; procedure, shortened: as §3
# A549 [10] = assay: Cytotoxicity against human A549 cells after 48 hrs by SRB assay; type: cell-based; details: a549, 48 h; procedure, shortened: as §3
# UO-31 = assay: Cytotoxicity against human UO31 cells after 48 hrs by SRB assay; type: cell-based; details: uo-31, 48 h
# Procedure, shortened: (§4)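 NCI-60 five-dose screen. Cells grown in RPMI 1640 with 5% FBS and 2 mM L-glutamine and pre-incubated 24 h; a time-zero plate is TCA-fixed. Drug added at 0.01, 0.1, 1, 10 and 100 µM (DMSO stock) for 48 h at 37 °C, 5% CO2. Fixed with cold TCA (10% final for adherent, 16% for suspension cells), stained with 0.4% SRB, A515. GI50, TGI and LC50 taken from dose-response curves.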
# NCI/ADR-RES [11] = assay: Growth inhibition of human NCI/ADR-RES cells after 48 hrs by SRB assay; type: functional; procedure, shortened: as §2
# SW-620 = assay: Growth inhibition of human SW620 cells after 48 hrs by SRB assay; type: functional; details: SW-620, 48 h; procedure, shortened: as §1
# SNB-75 = assay: Cytotoxicity against human SNB75 cells after 48 hrs by SRB assay; type: cell-based; details: snb-75, 48 h; procedure, shortened: as §4
# CAKI-1 = assay: Growth inhibition of human Caki1 cells after 48 hrs by SRB assay; type: functional; details: CAKI-1, 48 h; procedure, shortened: as §2
# HT-29 [12] = assay: Growth inhibition of human HT-29 cells after 48 hrs by SRB assay; type: functional; details: HT-29, 48 h; procedure, shortened: as §2
# SK-MEL-5 = assay: Growth inhibition of human SK-MEL-5 cells after 48 hrs by SRB assay; type: functional; details: SK-MEL-5, 48 h; procedure, shortened: as §1
# SF-295 = assay: Growth inhibition of human SF295 cells after 48 hrs by SRB assay; type: functional; details: SF-295, 48 h; procedure, shortened: as §2
smiles,measurement,setting,value
O=c1c2ccccc2nc(-c2ccco2)n1/N=C/c1ccccc1Cl,GI50,UACC-62,6.38 µM
same,TGI,UACC-62,> 100 µM
same,GI50,HCT-116,3.32 µM
same,TGI,HCT-116,23.6 µM
same,GI50,CCRF-CEM [1],11.8 µM
same,TGI,CCRF-CEM [1],> 100 µM
same,LC50,HCC 2998,> 100 µM
same,GI50,SK-MEL-2,6.86 µM
same,TGI,SK-MEL-2,> 100 µM
same,LC50,CCRF-CEM [2],> 100 µM
same,GI50,MDA-MB-231 [3],3.13 µM
same,TGI,MDA-MB-231 [3],7.84 µM
same,GI50,RXF 393,11.6 µM
same,TGI,RXF 393,42.6 µM
same,GI50,DU-145,4.38 µM
same,TGI,DU-145,> 100 µM
same,LC50,786-0,> 100 µM
same,LC50,HT-29 [4],> 100 µM
same,LC50,NCI/ADR-RES [5],52.7 µM
same,LC50,OVCAR-4,> 100 µM
same,GI50,A549 [6],4.78 µM
same,TGI,A549 [6],> 100 µM
same,LC50,MDA-MB-231 [7],> 100 µM
same,GI50,PC-3,8.23 µM
same,TGI,PC-3,> 100 µM
same,LC50,SF-268,> 100 µM
same,GI50,OVCAR-8,3.98 µM
same,TGI,OVCAR-8,25.8 µM
same,GI50,SK-MEL-28 [8],4.45 µM
same,TGI,SK-MEL-28 [8],18.6 µM
same,LC50,NCI-H460,> 100 µM
same,LC50,LOX IMVI,> 100 µM
same,LC50,SF-539,> 100 µM
same,LC50,SK-MEL-28 [9],> 100 µM
same,GI50,OVCAR-5,5.12 µM
same,TGI,OVCAR-5,> 100 µM
same,LC50,MDA-MB-468,> 100 µM
same,LC50,A549 [10],> 100 µM
same,LC50,UO-31,> 100 µM
same,GI50,NCI/ADR-RES [11],2.45 µM
same,TGI,NCI/ADR-RES [11],8.78 µM
same,GI50,SW-620,4.68 µM
same,TGI,SW-620,12.7 µM
same,LC50,SNB-75,> 100 µM
same,GI50,CAKI-1,7.99 µM
same,TGI,CAKI-1,34.8 µM
same,GI50,HT-29 [12],3.42 µM
same,TGI,HT-29 [12],> 100 µM
same,GI50,SK-MEL-5,5.56 µM
same,TGI,SK-MEL-5,31.8 µM
same,GI50,SF-295,3.26 µM
same,TGI,SF-295,> 100 µM
